Assay outcomes: PubChem BioAssay, several laboratories
An excerpt weighted towards active compounds, which were near 2.6% of everything screened.
IMP-1 inh = inhibitors of Pseudomonas aeruginosa IMP-1 metallo-beta-lactamase; 0.45% of 290,000 active; purified IMP-1, nitrocefin hydrolysis, epi-absorbance fluorescence; inhibition, % at 5.6 µM;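 active = inhibition above the mean plus 3 SD of all compounds in the same screening run, cut at about 4.5% in these data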
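System: purified IMP-1 / Input: IMP-1 dispensed at 0.2 nM / Medium: 50 mM HEPES pH 7.1, 50 µM ZnSO4, 0.05% Brij 35 / Timing: 15 min enzyme–compound preincubation, then 25 min nitrocefin reaction, 25 °C / Technique: plate fluorescence quenching by hydrolysis product, ex 480/em 530 nm / Repeats: singlicate testing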
ARFGAP1 inh = inhibitors of rat ARFGAP1; inhibition, % at 16.5 µM; Arfgap1-stimulated ARF1 GTP hydrolysis, GDP FP detection; 0.26% of 360,000 active; AID 651572; Q62848;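 active = inhibition above a per-plate limit, mean inhibition of low control wells plus 3 SD, cut at about 25% in these data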
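Assay system: purified rat His6-Arfgap1 residues 1-136 (GAP domain); Reagent: human Δ17 ARF1 bound to GTP; Dosing: 16.5 µM single point, 1.26% DMSO; Times: GTP hydrolysis reaction 2 h at 25 °C; Signal: FP, GDP Alexa 633 tracer displaced from anti-GDP antibody, 620/688 nm; Measure: % inhibition from polarization.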
Calb FLC = C. albicans growth modulation with fluconazole; C. albicans CaCi-2 + fluconazole, Alamar Blue growth, 48 h; growth inhibition, % (test concentration not listed); 0.57% of 300,000 active; AID 1979;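 active = growth inhibition above about 58% in most replicates, limit read from the data, passing the limit was not always enough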;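 also: all wells also contain fluconazole at 8 µg/ml as a sub-toxic cotreatment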
ASAP1 GAP inh = inhibitors of human ASAP1 ArfGAP activity; inhibition, % at 16.5 µM; Q9ULH1; AID 624377; ASAP1-stimulated ARF1 GTP hydrolysis, GDP FP detection; 0.19% of 360,000 active; in the data active = inhibition above about 25%
Target sequence (Q9ULH1 325-724 limits assumed): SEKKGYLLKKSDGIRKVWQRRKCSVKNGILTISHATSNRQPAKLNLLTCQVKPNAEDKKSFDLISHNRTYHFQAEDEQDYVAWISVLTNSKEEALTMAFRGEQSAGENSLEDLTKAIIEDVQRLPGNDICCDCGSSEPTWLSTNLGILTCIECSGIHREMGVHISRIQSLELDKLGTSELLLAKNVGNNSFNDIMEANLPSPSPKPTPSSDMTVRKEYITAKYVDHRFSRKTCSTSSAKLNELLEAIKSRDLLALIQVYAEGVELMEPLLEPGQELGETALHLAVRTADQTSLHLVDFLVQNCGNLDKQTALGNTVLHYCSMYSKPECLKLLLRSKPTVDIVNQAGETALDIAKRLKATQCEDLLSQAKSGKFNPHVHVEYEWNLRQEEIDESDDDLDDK
PHOSPHO1 block = inhibitors of human PHOSPHO1 phosphatase; Q8TCT1; recombinant PHOSPHO1, absorbance phosphatase assay; AID 1565; 1.1% of 290,000 active; inhibition, % at 13.3 µM; in the data active = inhibition above about 60%
VIM-2 inhibitor = blocks Pseudomonas aeruginosa VIM-2 metallo-beta-lactamase. purified VIM-2, nitrocefin hydrolysis, epi-absorbance fluorescence. inhibition, % at 5.6 µM. 0.89% of 290,000 active;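 active = inhibition above the mean of all tested compounds plus 3 SD, cutoff set per screening run, cut at about 7.5% in these data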;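 also: red hydrolysis product quenches plate fluorescence so inhibitors raise well fluorescence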
Numbers stand for hits; . = inactive; / = no result shown.

SMILES	IMP-1 inh	ARFGAP1 inh	Calb FLC	ASAP1 GAP inh	PHOSPHO1 block	VIM-2 inhibitor
O=c1[nH]c2ccccc2c2nc3ccccn3c12	.	.	.	.	.	.
CCN(C(=S)NCc1ccccc1)c1ccccc1	.	.	.	.	.	.
Cn1c(=O)c2c(nc(Oc3ccccc3Br)n2C)n(C)c1=O	.	.	.	.	.	10.0
CCNS(=O)(=O)c1ccc(NC(=O)c2cccnc2)cc1	.	.	100	.	.	.
COc1ccc(-n2nc(C(=O)NCC(=O)NCCC3=CCCCC3)c3ccccc3c2=O)c(OC)c1	.	.	97	.	.	.
CN(C)Cc1c(C(C)(C)O)[nH]c2cc(F)ccc12	/	.	/	.	/	/
C=CCn1c(Cc2nc3ccccc3[nH]2)n[nH]c1=S	.	.	.	.	89.9	.
O=S(=O)(c1ccc(-c2ccon2)s1)N1CCN(c2ccncc2)CC1	.	/	.	/	.	.
COC(=O)c1cc(C)sc1NC(=O)c1ccco1	.	.	/	.	.	8.1
CC(C)N1CCC1(C)C(=O)Nc1nccc2cccnc12 (stereo unspecified)	/	.	/	.	/	/
O=C1c2[nH]nc(-c3ccccc3)c2C(c2ccc(F)cc2)N1Cc1ccccc1 (stereo unspecified)	/	.	/	.	/	/
COC(=O)c1c(NC(=O)c2ccco2)sc(C(=O)N(C)C)c1C	.	.	.	.	.	12
O=C(CSC1CCc2ccccc21)NNC(=O)Nc1ccc(Cl)cc1 (stereo unspecified)	/	.	/	.	/	/
COC(=O)CCC(=O)Nc1sc(C)c(C)c1C(N)=O	.	.	.	.	90	.
COc1ccc(CN2C(=O)C(CC(=O)NCc3cccs3)CC(C(=O)N(C(C)C)C(C)C)=C2C)cc1 (stereo unspecified)	/	.	/	.	/	/
COc1ccc(/C=N/n2cncn2)cc1Cn1cc([N+](=O)[O-])cn1	.	.	.	.	.	.
c1csc(-c2nnsc2-c2nc3ccccc3[nH]2)c1	.	.	.	.	96	.
N#CC1=C(N)Oc2n[nH]c(-c3cccs3)c2C1c1cccs1 (stereo unspecified)	.	.	.	.	.	8.2
COc1ccc(OCC(=O)NNC(=S)NC(=O)C2CC2)cc1	.	.	.	.	.	.
Cc1ccc2nc(-c3cccc(Cl)c3)c(Cc3ccsc3)n2c1	/	.	/	.	/	/
Cc1ccc(S(=O)(=O)N2CCCCC2)cc1NC(=O)Cn1c(=O)cnc2ccccc21	.	.	.	.	60	.
COc1ccc(NC(=O)NCc2cccnc2)c(OC)c1	15.6	.	.	.	.	.
O=C(N[C@H](Cc1ccccc1)C(=O)NCCCc1ccccc1)[C@H]1O[C@@H](n2ccc(=O)[nH]c2=O)[C@H](O)[C@@H]1O	/	.	/	.	/	/
Cc1cccc(NC(=O)CSc2nnc(CNC(=O)c3ccco3)n2C)c1	.	.	.	.	.	.
O=C(NC1CCCC1)C(C1CC1)n1c(-c2ccncc2)nc2ccccc21 (stereo unspecified)	/	.	/	.	/	/
SMILES	IMP-1 inh	ARFGAP1 inh	Calb FLC	ASAP1 GAP inh	PHOSPHO1 block	VIM-2 inhibitor
O=C(c1ccc(Cn2c(=O)[nH]c3ccsc3c2=O)cc1)N1CCN(c2ccccc2)CC1	.	.	.	.	.	.
COc1ccc(NC(=O)Nc2nnc([C@@H]3C[C@H](O)[C@@H](CO)O3)s2)cc1	/	.	/	.	/	/
Cc1cccc(-n2nnnc2SCC(=O)c2cc(C)n(CC3CCCO3)c2C)c1 (stereo unspecified)	.	.	.	.	93	.
S=c1[nH]nc(-c2ccccc2)o1	.	.	.	.	101	.
CN(C)c1ncc(C2=C(Cl)C(=O)C(N3CCCC3)=C(Cl)C2=O)s1	5.2	.	.	.	/	.
N#Cc1c(N)[nH]c(C(=O)c2ccccc2)c1-c1ccc(Br)cc1	/	.	/	.	/	/
COc1ccc(/C=C2\SC(=O)N(CC(=O)Nc3ccc(O)cc3)C2=O)cc1OC	.	.	.	.	.	.
COc1ccc(C(=O)c2[nH]c(N)c(C(=O)NCCc3c[nH]c4ccccc34)c2-c2ccccc2C(F)(F)F)cc1	/	.	/	.	/	/
Cc1cccc(-n2nnnc2SCC(=O)c2cc(C)n(Cc3ccco3)c2C)c1	.	.	.	.	76	.
